Measured values: PubChem BioAssay AID624177 (Southern Research Specialized Biocontainment Screening …, 2012)
Activity calls are given as the source filed them.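 How the source made its calls: active means inhibition of 30% or more at any tested concentration; inactive means the rest.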

These compounds were tested against M18 aspartyl aminopeptidase (Plasmodium falciparum) (assay: inhibition of P. falciparum M18 aminopeptidase – biochemical, QFRET fluorogenic substrate, set 2, dose response (AID 624177)). Conditions: recombinant PfM18AAP, H-Glu-NHMec fluorogenic substrate cleavage.
Procedure, shortened: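 Test system: recombinant PFM18AAP enzyme; quantity: enzyme at 5 µg/mL final; times: 90 min reaction, room temperature; replication: triplicate; controls: no-enzyme background control; medium: pH 7.5 Tris, 2 mM CoCl2, 2% DMSO; compound dosing: 10 concentrations, 1:2 steps, 100–0.2 µM; reagent: fluorogenic H-Glu-NHMec peptide substrate at 0.1 mM final; signal: fluorescence at 370/460 nm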
In the case of `CN(CCCc1ccc(O)c(O)c1)c1ccnc2ccccc12`, the IC50 is reported as 10.3 µM. Work on `CC(Cc1ccc(O)c(O)c1)Nc1ccnc2ccccc12` (centres undefined) yielded an IC50 of 16.6 µM. Compound `CCN(CCc1ccc(O)c(O)c1)c1c2ccccc2nc2ccccc12` has an IC50 of 16.9 µM. `CN(CCCc1ccc(O)c(O)c1)c1c2ccccc2nc2ccccc12` gave an IC50 of 40.1 µM. `Oc1cccc(CCNc2ccnc3ccccc23)c1O` showed an IC50 of 16.5 µM. `CN(CCc1ccc(O)c(O)c1)c1ccnc2c(F)cccc12` gave an IC50 of 8.76 µM. In the case of `Oc1ccc(CCNc2ccnc3cc(Cl)ccc23)cc1O`, the IC50 is reported as 14.8 µM. Work on `Oc1ccc(CCNc2ccnc3c(F)cccc23)cc1O` yielded an IC50 of 9.8 µM. Compound `CN(CCc1ccc(O)c(O)c1)c1c2ccccc2nc2ccccc12` has an IC50 of 30 µM. Work on `Cc1cc(N(C)CCc2ccc(O)c(O)c2)c2ccccc2n1` yielded an IC50 of 11.9 µM. `CN(CCc1ccc(O)c(O)c1)c1ncnc2ccccc12` gave an IC50 of 7.69 µM. Compound `Oc1ccc(C2CCN(c3ccnc4ccccc34)CC2)cc1O` has an IC50 of 4.6 µM. In the case of `CN(CCc1ccc(O)c(O)c1)c1ccnc2cc(Cl)ccc12`, the IC50 is reported as 8.46 µM. Work on `CC(C)(CNc1ccnc2ccccc12)c1ccc(O)c(O)c1` yielded an IC50 of 47.6 µM. Work on `Cc1cccc2c(N(C)CCc3ccc(O)c(O)c3)ccnc12` yielded an IC50 of 11.9 µM. `Cc1cccc2c(NCCc3ccc(O)c(O)c3)ccnc12` gave an IC50 of 14.5 µM. `Oc1ccc(C2CCCN(c3ccnc4ccccc34)C2)cc1O` (centres undefined) was tested, and the IC50 was 7.32 µM. For `Oc1ccc(CCCNc2c3c(nc4ccccc24)CCCC3)cc1O`, the IC50 was 10.8 µM. `Oc1ccc(C2CCN(c3ccnc4ccccc34)C2)cc1O` (centres undefined) was tested, and the IC50 was 6.55 µM.

Same assay, conditions: recombinant PfM18AAP, H-Glu-NHMec fluorogenic substrate cleavage; at 100 µM (top of the series)
With `COc1ccc(CCNc2ncnc3ccccc23)cc1OC` the inhibition was “inactive”. `COc1ccc(CCCNc2c3c(nc4ccccc24)CCCC3)cc1OC` was tested, and the inhibition was “inactive”. With `COc1ccc(CCNc2cc(C)nc3ccccc23)cc1OC` the inhibition was “inactive”. `COc1ccc(CCN(C)c2ccnc3c(C)cccc23)cc1OC` was tested, and the inhibition was “inactive”. For `COc1ccc(CCNc2ccnc3c(F)cccc23)cc1OC`, the inhibition was “inactive”. With `COc1ccc(CCNc2ccnc3c(C)cccc23)cc1OC` the inhibition was “inactive”. With `COc1ccc(CCN(C)c2ccnc3c(F)cccc23)cc1OC` the inhibition was “inactive”. In the case of `COc1ccc(CCN(C)c2ncnc3ccccc23)cc1OC`, the inhibition is reported as “inactive”. With `CCN(CCc1ccc(OC)c(OC)c1)c1c2ccccc2nc2ccccc12` the inhibition was “inactive”. For `COc1cc(Br)c(CCNc2c3c(nc4ccccc24)CCCC3)cc1OC`, the inhibition was “inactive”. For `COc1ccc(CCN(C)c2c3ccccc3nc3ccccc23)cc1OC`, the inhibition was “inactive”. In the case of `COc1ccc(C2CCN(c3ccnc4ccccc34)C2)cc1OC` (centres undefined), the inhibition is reported as “inactive”. `COc1cc(Br)c(CCNc2c3ccccc3nc3ccccc23)cc1OC` was tested, and the inhibition was “inactive”. `COc1ccc(CCN(C)c2ccnc3cc(Cl)ccc23)cc1OC` was tested, and the inhibition was “inactive”. For `Nc1c2ccccc2nc2ccccc12`, the inhibition was “inactive”. In the case of `COc1cc(Br)c(CCNc2ccnc3ccccc23)cc1OC`, the inhibition is reported as “inactive”. In the case of `COc1ccc(CCN(C)c2cc(C)nc3ccccc23)cc1OC`, the inhibition is reported as “inactive”. `Clc1c2c(nc3ccccc13)CCCC2` was tested, and the inhibition was “inactive”. `COc1ccc(C2CCN(c3ccnc4ccccc34)CC2)cc1OC` was tested, and the inhibition was “inactive”. In the case of `CCOc1ccc2nccc(NCCc3ccc(OC)c(OC)c3)c2c1`, the inhibition is reported as “inactive”. `COc1ccc(CCNc2c3c(nc4ccc(C)cc24)CCCC3)cc1OC` was tested, and the inhibition was “inactive”. For `CCOc1ccc2nccc(N(C)CCc3ccc(OC)c(OC)c3)c2c1`, the inhibition was “inactive”. With `COc1ccc(CCCN(C)c2c3ccccc3nc3ccccc23)cc1OC` the inhibition was “inactive”. `COc1ccc(CCNC(=O)c2cc(C)ccc2N)cc1OC` was tested, and the inhibition was “inactive”. With `COc1ccc(CCNc2ccnc3cc(Cl)ccc23)cc1OC` the inhibition was “inactive”.
